# Screening data (PubChem)
# Compounds with a hit are over-represented: about 4.4% of the library has one in this group of screens.
# AHR act: activates the human aryl hydrocarbon receptor | activation, % at 5 µM | AHR-responsive luciferase reporter cells, luminescence | AID 2796 | 320,000 tested, 2.5% active | P35869; in the data active = activation above about 47%;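 also: 0% = vehicle wells and 100% = reference agonist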
# Target sequence (P35869 whole entry, looked up): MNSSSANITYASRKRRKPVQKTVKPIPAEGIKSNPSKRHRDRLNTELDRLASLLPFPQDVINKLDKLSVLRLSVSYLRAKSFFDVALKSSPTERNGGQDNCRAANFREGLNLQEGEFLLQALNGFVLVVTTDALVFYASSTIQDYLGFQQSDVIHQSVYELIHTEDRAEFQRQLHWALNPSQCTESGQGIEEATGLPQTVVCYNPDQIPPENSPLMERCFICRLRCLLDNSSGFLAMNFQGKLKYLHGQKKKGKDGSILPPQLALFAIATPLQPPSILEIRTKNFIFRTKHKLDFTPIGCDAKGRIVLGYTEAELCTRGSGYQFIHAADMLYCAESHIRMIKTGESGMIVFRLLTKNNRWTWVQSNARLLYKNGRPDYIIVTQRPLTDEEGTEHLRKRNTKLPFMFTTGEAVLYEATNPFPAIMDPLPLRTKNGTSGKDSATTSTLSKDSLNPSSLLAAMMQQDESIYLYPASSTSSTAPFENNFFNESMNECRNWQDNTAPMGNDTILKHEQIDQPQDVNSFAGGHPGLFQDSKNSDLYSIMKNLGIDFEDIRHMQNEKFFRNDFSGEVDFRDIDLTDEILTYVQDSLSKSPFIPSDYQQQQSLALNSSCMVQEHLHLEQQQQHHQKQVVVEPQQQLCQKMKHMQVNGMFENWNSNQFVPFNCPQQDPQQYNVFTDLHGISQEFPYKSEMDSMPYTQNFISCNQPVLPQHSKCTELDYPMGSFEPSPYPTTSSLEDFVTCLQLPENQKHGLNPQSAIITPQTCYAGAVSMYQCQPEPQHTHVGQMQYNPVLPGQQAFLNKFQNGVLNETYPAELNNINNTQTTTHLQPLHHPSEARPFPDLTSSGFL
# AI-2 QS modul: modulates the Vibrio harveyi AI-2 quorum sensing system | 300,000 tested, 0.4% active | Vibrio harveyi JMH597 AI-2 luminescence/OD600 ratio, 9 h; active compounds read low; strain lacks LuxN and CqsS sensors; 0 = neutral-control median | activity change, % at 7.5 µM | AID 2094; in the data active = activity change below about -75%, passing the limit was not always enough; inconclusive = no clear call, values can overlap the other calls;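 also: luminescence divided by OD600 gain over 9 h not by final OD600 alone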
# TbMetRS inhib: blocks T. brucei methionyl-tRNA synthetase activity. 360,000 tested, 0.4% active. AID 624268. purified T. brucei MetRS, ATP depletion, Kinase-Glo luminescence. inhibition, % at 11.9 µM;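 active = inhibition above a per-plate cutoff of the control wells' mean inhibition plus 3 SD, cut at about 5.5% in these data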;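 also: 0% = DMSO wells median and 100% = median of wells with control inhibitor compound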
#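 Test system: purified T. brucei MetRS enzyme. Also added: ATP, methionine and E. coli bulk tRNA substrates. Compound: 11.9 µM single point. Schedule: 15 min enzyme-compound preincubation, 2 h reaction, 10 min detection, 25 °C. Signal: luciferase luminescence of residual ATP, Kinase-Glo. Evaluation: percent inhibition versus plate control medians. Controls: DMSO wells, low control.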
# bovine MsrA act: activates bovine MsrA enzyme. purified bovine MsrA, absorbance read-out. activation, % at 10.6 µM. 360,000 tested, 0.3% active. AID 602163; in the data active = activation above about 7.5%;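 also: 0% = vehicle and 100% = reference activator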
# HTR2A ag: mouse HTR2A agonism via beta-arrestin recruitment. activation, % at 7.6 µM. P35363. CHO-K1 mHTR2A beta-arrestin complementation, luminescence; percent of 30 µM serotonin response. 360,000 tested, 0.66% active;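 active = activation above a run cutoff, the mean activation of all tested compounds plus 3 SD, cut at about 14% in these data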;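 also: 0% = plate median of compound wells and 100% = 30 µM serotonin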
# MsrA inh: bovine MsrA inhibition | purified bovine MsrA, absorbance read-out | inhibition, % at 15.5 µM | 360,000 tested, 0.75% active; in the data active = inhibition above about 4.5%;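 also: 0% = vehicle wells with enzyme and 100% = reference inhibitor wells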
# JMH597 growth: retest: inhibitors of Vibrio harveyi JMH597 growth; AID 2726; growth inhibition, % at 7.5 µM; 750 tested, 1% active; OD600 absorbance, 9 h; lacks LuxN and CqsS sensors; shares compounds with AI-2 QS modul;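 active = every replicate shows growth inhibition above 50%; inconclusive = at least half, but not all, replicates pass that cutoff; inactive = fewer than half of replicates pass it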
# BB721 const-QS lum: retest counter-screen: luminescence loss in constitutive-on quorum sensing strain BB721. Vibrio harveyi BB721 luminescence, 9 h. shares compounds with AI-2 QS modul. 750 tested, 95% active. inhibition, % at 7.5 µM;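 active = inhibition above about 80% in every replicate, not just on average, limit read from the data; inconclusive = at least half of replicates past the limit, but not all; inactive = fewer than half of replicates past the limit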
# BB721 growth: retest: inhibitors of Vibrio harveyi BB721 growth; shares compounds with AI-2 QS modul; OD600 absorbance, 9 h; growth inhibition, % at 7.5 µM; 750 tested, 3% active; AID 2728;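 active = every replicate shows growth inhibition above 50%; inconclusive = at least half but not all replicates above 50% inhibition; inactive = under half of replicates above 50% inhibition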
# AI-2 QS JMH597: Vibrio harveyi AI-2 signaling luminescence modulation – JMH597 strain, confirmation; shares compounds with AI-2 QS modul; 750 tested, 97% active; Vibrio harveyi JMH597 AI-2 quorum sensing luminescence, 9 h; luxN and CqsS knockout, AI-2 only; AID 2736; inhibition, % at 7.5 µM;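 active = every replicate shows more than 75% inhibition of signal versus neutral control wells; inconclusive = half to three quarters of replicates exceed 75% inhibition; inactive = fewer than half of replicates exceed 75% inhibition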
# Starred values were filed as active, the others as inactive; ? = inconclusive; . = no result given.
SMILES,AHR act,AI-2 QS modul,TbMetRS inhib,bovine MsrA act,HTR2A ag,MsrA inh,JMH597 growth,BB721 const-QS lum,BB721 growth,AI-2 QS JMH597
Cc1ccc(-c2[nH]ncc2C(=O)c2ccc(Br)cc2)c(O)c1,4,-95*,-1,-5,14,0,14,97*,-5,98*
CC1(C(=O)NCc2ccccc2)Cc2c(-c3ccc4c(c3)OCO4)ccnc2O1 (stereo not drawn),.,.,0,-1,1,-1,.,.,.,.
O=C(/C=C/c1ccc(F)cc1)NCCC1=CCCCC1,3,-89*,0,-5,-2,-1,?,97*,25,98*
COc1ccc(NC(=O)CN2C(=O)NC(C)(c3ccccc3)C2=O)cc1Cl (stereo not drawn),-1,-95*,0,-2,6,1,24,96*,14,98*
Nc1nc(F)nc2c1ncn2[C@@H]1O[C@H](CO)[C@@H](O)[C@@H]1O,-2,-13,-1,2,4,1,.,.,.,.
Cc1ccc(OCC(=O)Nc2ccc(S(=O)(=O)N3CCCC3)cc2)cc1,-1,?,0,-2,2,-1,46,92*,29,99*
Clc1cccc(OCc2nnc(-c3ccccc3Br)o2)c1,2,-90*,-1,-3,-9,2,?,97*,82*,98*
COc1ccc(S(=O)(=O)N2CCCCCC2)cc1NC(=O)Cc1n[nH]c(=O)c2ccccc12,.,.,0,-1,-5,0,.,.,.,.
O=C1c2ccccc2C(=O)N1CCc1c[nH]c2ccccc12,14,9,-1,-6,-3,-1,.,.,.,.
COc1ccc(NC(=O)NCc2ccc(Cl)cc2)cc1,.,-16,0,0,9,0,.,.,.,.
Cc1ccc(NC(=O)C2CCN(S(=O)(=O)c3cccnc3)CC2)cc1C,3,-89*,0,-3,-7,0,19,95*,18,96*
CC1(c2ccc(OC(F)F)cc2)NC(=O)N(CC(=O)Nc2ccc3c(c2)OCO3)C1=O (stereo not drawn),3,-94*,-1,-2,-2,1,-4,96*,-11,97*
O=C(Cc1ccc(Cl)cc1)N/N=C/c1cccc(O)c1,3,-95*,3,-2,1,0,12,97*,1,98*
CCC(CO)Oc1cc(NCc2ccccc2Cl)c2ncn(C(C)C)c2c1 (stereo not drawn),4,.,0,-6,4,-1,.,.,.,.
CSc1nnc2c(n1)[nH]c1c(C)cccc12,29,13,-1,-4,-6,1,.,.,.,.
Clc1cccc(CSc2nc3ccncc3[nH]2)c1,25,-89*,4,-4,-2,1,-38,96*,-33,96*
C[C@H]1CNCCN1c1ccc(N2CCS(=O)(=O)CC2)c(C#N)c1,.,.,.,.,.,-1,.,.,.,.
COc1ccc(CSc2nc3ccccc3[nH]2)cc1,-2,-85*,-2,-3,1,0,21,92*,-14,96*
Cc1ncn(-c2ccc(C(=O)Oc3ccccc3)cn2)n1,-1,-87*,1,-3,-4,0,19,93*,1,96*
c1ccc(COc2cccc(CN3CCCCC3)c2)cc1,0,5,-1,-10,5,0,.,.,.,.
Cc1ccc(-n2c(C)nn(CC3CC3)c2=O)cc1,0,12,0,-3,0,0,.,.,.,.
Cc1cc(C)c2cc3c(N)c(C(=O)N4CCOCC4)sc3nc2c1,23,24,0,-2,7,2,.,.,.,.
O=C(Cc1ccc(Cl)cc1)N/N=C/c1ccncc1,5,-81*,1,-2,0,0,-25,92*,6,92*
O=C(/C=C/c1cccc(F)c1)NCc1ccc2c(c1)OCO2,8,-88*,0,-3,5,-1,-6,96*,-10,97*
Cc1ccc(CCC(=O)Nc2ccc([N+](=O)[O-])cc2)o1,21,-91*,-1,-9,-4,3,9,97*,-14,98*
SMILES,AHR act,AI-2 QS modul,TbMetRS inhib,bovine MsrA act,HTR2A ag,MsrA inh,JMH597 growth,BB721 const-QS lum,BB721 growth,AI-2 QS JMH597
O=C(CCl)NN1C(=O)NC(c2ccccc2)(c2ccccc2)C1=O,1,-95*,-1,-3,3,-1,25,98*,-226,98*
O=C(NNc1nc2cc3c(cc2s1)OCCO3)c1ccccc1,74*,-93*,0,-3,3,-1,-6,98*,18,98*
O=C(CNC(=O)c1ccco1)Nc1ccc(S(=O)(=O)N2CCCC2)cc1,2,-94*,0,3,0,0,23,98*,-156,99*
Cc1ccc(-c2cc(NC(=O)c3ccccc3[N+](=O)[O-])n[nH]2)cc1,45,-95*,-1,-1,-4,1,-3,97*,-24,98*
CC(C)C[C@H]1CNC(=S)N1CC1CCN(CCCC2CCCC2)CC1,.,.,0,0,-2,-2,.,.,.,.
c1ccc2oc(SCc3cn4ccccc4n3)nc2c1,-2,-78*,0,-2,3,2,3,92*,3,95*
O=C(N/N=C/c1ccccn1)c1sc2ccccc2c1Cl,9,?,0,-5,-7,4,.,.,.,.
O=C1COc2ccc(C(=O)COC(=O)Cc3ccsc3)cc2N1,-1,-85*,0,-4,-1,1,27,95*,11,97*
CC1(C)O[C@@H](CC(=O)O)[C@]23CO[C@H](C(=O)[C@]4(C)C2CC[C@@]2(C)[C@H](c5ccoc5)OC(=O)C5O[C@]524)[C@@H]13 (stereo partly drawn),-1,.,0,-1,1,1,.,.,.,.
O=S1(=O)N[C@H](Cc2ccccc2)COc2cc(N3CCOCC3)ccc21,.,.,.,.,.,1,.,.,.,.
CNc1ccccc1C(=O)OCC(=O)N1CCc2ccccc2C1,.,.,0,-4,4,3,.,.,.,.
